A selection: hits, their analogues and other compounds. The true share with any hit is near 3.1%.
UBC13 inh: human UBC13 polyubiquitination inhibition; P61088; UBC13 polyubiquitin chain formation, TR-FRET; inhibition, % at 20 µM; 330,000 tested, 0.47% active; in the data active means inhibition above about 45%, passing the limit was not always enough
Target sequence (P61088 whole entry, looked up): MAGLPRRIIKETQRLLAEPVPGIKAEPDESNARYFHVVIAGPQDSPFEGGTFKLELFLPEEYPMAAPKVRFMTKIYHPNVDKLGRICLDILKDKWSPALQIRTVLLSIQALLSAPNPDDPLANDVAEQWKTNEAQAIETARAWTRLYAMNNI
MEKK3 PB1 HTS: modulators (inhibitors or enhancers) of MEK5 binding to human MEKK3 PB1 domain | 290,000 tested, 1.4% active | bead-based flow cytometry, Alexa488-MEK5 binding to MEKK3; actives lie on both sides; 0 = blocked by unlabeled MEK5, 100 = vehicle | binding response (% of control), % at 10 µM;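 active means binding response more than 3 SD above or below the average of its plate-row segment, actives on both sides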;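 further: Alexa488 bead fluorescence after subtracting the streptavidin-only scavenger bead signal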
Target sequence (Q99759 whole entry, looked up, the tested form may be a part): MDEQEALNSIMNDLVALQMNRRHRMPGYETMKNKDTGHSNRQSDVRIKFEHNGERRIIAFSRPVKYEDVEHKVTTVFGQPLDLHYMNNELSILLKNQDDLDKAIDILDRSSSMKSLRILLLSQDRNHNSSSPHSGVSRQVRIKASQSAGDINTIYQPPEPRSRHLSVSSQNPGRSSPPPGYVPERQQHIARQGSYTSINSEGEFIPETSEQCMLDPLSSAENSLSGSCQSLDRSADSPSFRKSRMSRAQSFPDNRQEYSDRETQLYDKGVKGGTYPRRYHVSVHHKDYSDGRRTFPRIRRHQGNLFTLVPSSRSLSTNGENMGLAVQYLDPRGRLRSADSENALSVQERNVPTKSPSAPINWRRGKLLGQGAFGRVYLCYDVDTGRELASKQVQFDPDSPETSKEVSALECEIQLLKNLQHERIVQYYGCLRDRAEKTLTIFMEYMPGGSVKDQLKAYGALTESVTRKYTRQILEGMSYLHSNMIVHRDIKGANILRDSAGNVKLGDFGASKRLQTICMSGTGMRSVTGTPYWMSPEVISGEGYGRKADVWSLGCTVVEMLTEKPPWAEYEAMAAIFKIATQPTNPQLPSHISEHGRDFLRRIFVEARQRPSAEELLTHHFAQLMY
MEKK2wt PB1 HTS: raises or lowers MEK5 binding to wildtype human MEKK2 PB1 domain; Q9Y2U5; bead flow cytometry, Alexa488-MEK5 binding to MEKK2 WT; actives lie on both sides; binding response (% of control), % at 10 µM; 290,000 tested, 1.1% active; AID 1531; in the data active means binding response below about 67% or above about 130%
Apaf-1 inh: human Apaf-1 inhibition. O14727. reconstituted apoptosome caspase-3 activity, DEVD-Rh110 fluorescence. inhibition, % at 20 µM. 330,000 tested, 0.71% active. AID 489030; active means inhibition of at least 40% at 20 µM
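Material: reconstituted apoptosome with Apaf-1, cytochrome c, caspase-9, procaspase-3, dATP / Buffer or medium: pH 7.5 Hepes buffer with CHAPS, BSA, DTT / Also added: cytochrome c with DEVD-Rh110 / Schedule: compound with Apaf-1, dATP, procaspase-3 30 min, then 50 min reaction, room temperature / Technique: rhodamine 110 fluorescence at Ex 480/Em 540 nm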
PREPL inh: inhibitors of human prolyl oligopeptidase-like enzyme PREPL. inhibition, % at 5.96 µM. 320,000 tested, 0.68% active. Q4J6C6. recombinant PREPL, fluorescence polarization activity-based probe; in the data active means inhibition above about 43%
MEKK2mut PB1 HTS: signal of MEK5 binding to mutant human MEKK2 PB1 domain. bead flow cytometry, Alexa488-MEK5 binding to MEKK2 mutant. percent response, % at 10 µM. 290,000 tested, 0.35% active; in the data active means percent response above about 24%, passing the limit was not always enough
Apaf-1 inh conf2: confirmation of Apaf-1 inhibitors; shares compounds with Apaf-1 inh; reconstituted apoptosome, caspase-3 DEVD-Rh110 fluorescence; inhibition, % at 20 µM; 1,800 tested, 25% active;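 active means mean inhibition of at least 40% at 20 µM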
Rh110 interf inh: counter-screen for Apaf-1 inhibitors: fluorescence interference. shares compounds with Apaf-1 inh. Rh110 fluorescence interference, quenched caspase reaction. activation (fluorescence interference), % at 20 µM. 1,800 tested, under 10 active;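 active means signal rise of 40% or more at 20 µM, treated as a fluorescence artifact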
Apaf1 inh interf: shows fluorescence interference in the Apaf-1 inhibitor assay format; shares compounds with Apaf-1 inh; fluorescence interference counterscreen, Apaf-1 assay format; IC50, µM; 460 tested, under 10 active; call rule not given here
Hits are given with their value; ! = not active in a repeat.

Results for CCN1CCN(C(=S)Nc2cccc(Cl)c2)CC1 ?
UBC13 inh: inactive; MEKK3 PB1 HTS: inactive; MEKK2wt PB1 HTS: inactive; Apaf-1 inh: inactive; PREPL inh: inactive; MEKK2mut PB1 HTS: inactive

Results for Cc1ccc(S(=O)(=O)N2CCN(C(=O)COC(=O)c3ccc([N+](=O)[O-])o3)CC2)c(C)c1 ?
UBC13 inh: inactive; Apaf-1 inh: 59.3; PREPL inh: inactive; Apaf-1 inh conf2: inactive; Rh110 interf inh: inactive

What do the screens show for `CCSc1nc2sc3c(c2c(=O)[nH]1)CCCC3`?
UBC13 inh: inactive; MEKK3 PB1 HTS: inactive; MEKK2wt PB1 HTS: inactive; Apaf-1 inh: inactive; PREPL inh: inactive; MEKK2mut PB1 HTS: inactive

How did CCn1cc(C(=O)N[C@H](C(=O)NCCCN2CCOCC2)C(C)C)c(=O)c2cc3c(cc21)OCO3 do in these assays?
UBC13 inh: inactive; MEKK3 PB1 HTS: inactive; MEKK2wt PB1 HTS: inactive; Apaf-1 inh: inactive; PREPL inh: inactive; MEKK2mut PB1 HTS: inactive

Results for Cc1ccc(S(=O)(=O)/N=C2\C=C(Nc3ccc(O)cc3)C(=O)c3ccccc32)cc1 ?
UBC13 inh: inactive; Apaf-1 inh: 96; PREPL inh: inactive; Apaf-1 inh conf2: 97; Rh110 interf inh: inactive; Apaf1 inh interf: inactive

How did O=C(Nc1cccc2cccnc12)c1ccc(Cl)cc1Cl do in these assays?
UBC13 inh: inactive; MEKK3 PB1 HTS: inactive; MEKK2wt PB1 HTS: inactive; Apaf-1 inh: inactive; PREPL inh: inactive; MEKK2mut PB1 HTS: inactive

How did Cn1ncc(Br)c1C(=O)N1CCN(C(=O)c2ccco2)CC1 do in these assays?
UBC13 inh: inactive; MEKK3 PB1 HTS: inactive; MEKK2wt PB1 HTS: inactive; Apaf-1 inh: inactive; PREPL inh: inactive; MEKK2mut PB1 HTS: inactive

What do the screens show for `Cc1cccc(NC(=O)c2sc3nc4c(c(-c5cccs5)c3c2N)CN(C)CC4)c1`?
UBC13 inh: inactive; MEKK3 PB1 HTS: inactive; MEKK2wt PB1 HTS: inactive; Apaf-1 inh: 49.9; PREPL inh: inactive; MEKK2mut PB1 HTS: inactive; Apaf-1 inh conf2: inactive; Rh110 interf inh: inactive

Results for O=C(CCNC(=O)c1ccc(Cl)cc1)NCCCN1CCOCC1 ?
UBC13 inh: inactive; Apaf-1 inh: 48; PREPL inh: inactive; Apaf-1 inh conf2: inactive; Rh110 interf inh: inactive

How did Cc1cc(/C=C2\SC(=O)N(C)C2=O)c(C)n1-c1ccc(O)cc1 do in these assays?
UBC13 inh: inactive; MEKK3 PB1 HTS: inactive; MEKK2wt PB1 HTS: inactive; Apaf-1 inh: 70.9; PREPL inh: inactive; MEKK2mut PB1 HTS: inactive; Apaf-1 inh conf2: inactive; Rh110 interf inh: inactive

What do the screens show for `CCNC(=O)C(=O)NCc1ccncc1`?
UBC13 inh: inactive; MEKK3 PB1 HTS: inactive; MEKK2wt PB1 HTS: inactive; Apaf-1 inh: inactive; PREPL inh: inactive; MEKK2mut PB1 HTS: inactive

Results for Cc1ccc(S(=O)(=O)/N=C2\C=C(Nc3cccc(C(=O)O)c3)C(=O)c3ccccc32)c(C)c1 ?
UBC13 inh: inactive; MEKK3 PB1 HTS: inactive; MEKK2wt PB1 HTS: inactive; Apaf-1 inh: 90; PREPL inh: inactive; MEKK2mut PB1 HTS: inactive; Apaf-1 inh conf2: 85; Rh110 interf inh: inactive

How did O=C(NCC1CCCO1)c1coc2nc3ccccc3nc12 (centres undefined) do in these assays?
UBC13 inh: inactive; MEKK3 PB1 HTS: inactive; MEKK2wt PB1 HTS: inactive; Apaf-1 inh: inactive; PREPL inh: inactive; MEKK2mut PB1 HTS: inactive

Results for CCOC(=O)C1CCN(C(=O)c2ccc(S(=O)(=O)Nc3ccccc3Cl)cc2)CC1 ?
UBC13 inh: inactive; Apaf-1 inh: inactive

Results for CC(=O)C1=C(c2cccc([N+](=O)[O-])c2)N(C(C)=O)n2c(C)nnc2S1 ?
UBC13 inh: inactive; MEKK3 PB1 HTS: inactive; MEKK2wt PB1 HTS: inactive; Apaf-1 inh: 43.9; PREPL inh: inactive; MEKK2mut PB1 HTS: inactive; Apaf-1 inh conf2: inactive; Rh110 interf inh: inactive

Results for COc1ccc(NS(=O)(=O)c2cccc(C(=O)N3CCCCCCC3)c2)cc1 ?
UBC13 inh: inactive; Apaf-1 inh: 45; PREPL inh: inactive; Apaf-1 inh conf2: inactive; Rh110 interf inh: inactive

What do the screens show for `CCOC(=O)C1CCN(C2=C(NS(=O)(=O)c3ccc(Br)cc3)C(=O)c3ccccc3C2=O)CC1`?
UBC13 inh: inactive; MEKK3 PB1 HTS: inactive; MEKK2wt PB1 HTS: inactive; Apaf-1 inh: 68; PREPL inh: inactive; MEKK2mut PB1 HTS: inactive; Apaf-1 inh conf2: inactive; Rh110 interf inh: inactive

How did CN(C)c1ccnc2c[cH-]cc12.[Fe].c1ccc(-[c-]2[c-](-c3ccccc3)[c-](-c3ccccc3)[c-](-c3ccccc3)[c-]2-c2ccccc2)cc1 (centres undefined) do in these assays?
UBC13 inh: inactive; MEKK3 PB1 HTS: inactive; MEKK2wt PB1 HTS: inactive; Apaf-1 inh: 47!; PREPL inh: inactive; MEKK2mut PB1 HTS: inactive; Apaf-1 inh conf2: inactive; Rh110 interf inh: inactive

How did CC1CCC(NC(=O)COC(=O)CNC(=O)c2ccc3ccccc3c2)CC1 (centres undefined) do in these assays?
UBC13 inh: inactive; Apaf-1 inh: inactive; PREPL inh: inactive

Results for COC(=O)c1ccccc1NC1=C/C(=N\S(=O)(=O)c2cccs2)c2ccccc2C1=O ?
UBC13 inh: inactive; MEKK3 PB1 HTS: inactive; MEKK2wt PB1 HTS: inactive; Apaf-1 inh: 92; PREPL inh: inactive; MEKK2mut PB1 HTS: inactive; Apaf-1 inh conf2: 94; Rh110 interf inh: inactive; Apaf1 inh interf: inactive

Results for N#Cc1nc(Cc2ccccc2)oc1NCc1cccnc1 ?
UBC13 inh: inactive; MEKK3 PB1 HTS: inactive; MEKK2wt PB1 HTS: inactive; Apaf-1 inh: inactive; PREPL inh: inactive; MEKK2mut PB1 HTS: inactive

Results for COc1ccc(NC(=O)Nc2ccc(O)c3ccccc23)cc1 ?
UBC13 inh: inactive; Apaf-1 inh: 52; PREPL inh: inactive; Apaf-1 inh conf2: inactive; Rh110 interf inh: inactive

What do the screens show for `COc1cc(CNCc2cccnc2)ccc1OCC(=O)NC(C)(C)C`?
UBC13 inh: inactive; MEKK3 PB1 HTS: inactive; MEKK2wt PB1 HTS: inactive; Apaf-1 inh: inactive; PREPL inh: inactive; MEKK2mut PB1 HTS: inactive

How did CC1CN(Cc2c(O)ccc3c2oc(=O)c2ccccc23)CC(C)O1 (centres undefined) do in these assays?
UBC13 inh: inactive; MEKK3 PB1 HTS: inactive; MEKK2wt PB1 HTS: inactive; Apaf-1 inh: 44.3; PREPL inh: inactive; MEKK2mut PB1 HTS: inactive; Apaf-1 inh conf2: inactive; Rh110 interf inh: inactive

Results for O=S(=O)(Nc1cccc(S(=O)(=O)N2CCCCC2)c1)c1ccccc1F ?
UBC13 inh: inactive; Apaf-1 inh: inactive; PREPL inh: inactive

High-throughput results: PubChem, several laboratories
